Screening results as filed in PubChem BioAssay.
Only some compounds are listed: those with a hit (about 1.1% of all), similar ones and a draw of the others.
TNAP inh noacc = TNAP (human) inhibition, acceptor-free conditions; inhibition, % at 20 µM; AID 1012; 200,000 tested, 0.26% active; P05186; purified TNAP, CDP-star luminescence, 30 min;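 active means tissue-nonspecific alkaline phosphatase inhibition above about 50% at 20 µM in the single-dose screen, limit read from the data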
S1P3 antagonist = S1P3 (human) receptor antagonism; Q99500; CHO S1P3 NFAT-BLA reporter, FRET fluorescence, antagonist mode; inhibition, % at 4.98 µM; 170,000 tested, 0.27% active; AID 485;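 active means inhibition above the plate cutoff, the mean inhibition of test wells on that plate plus 3 SD, cut at about 28% in these data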;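 further: cells challenged with S1P at its EC80 of 0.8 µM; blue over green emission ratio from cleaved BLA substrate after 4 h stimulation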
TNAP inh hiacc = blocks human TNAP under high phosphate acceptor concentration; purified TNAP, CDP-star luminescence, 1 M DEA; 200,000 tested, 0.03% active; inhibition, % at 20 µM; P05186; AID 1135;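 active means over 50% inhibition of tissue-nonspecific alkaline phosphatase at 20 µM in the single-dose screen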
S1P4 agonist = activates the human S1P4 receptor. O95977. S1P4-expressing cell line, agonist reporter assay. activation, % at 4.98 µM. 220,000 tested, 0.35% active. AID 1509; in the data active means activation above about 11%
TNAP act hi DEA = activators of human TNAP at high phosphate acceptor concentration; 200,000 tested, under 10 active; P05186; purified TNAP, CDP-star luminescence, 1 M DEA, 30 min; hits give high values; 0 = EDTA background, 1 = DMSO-only activity; activation factor at 20 µM;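 active means activation factor at least 2 at 20 µM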
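system = human TNAP | amount = enzyme diluted 1/800 final | reagent = 100 µM CDP-star substrate | signal = luminescent substrate turnover signal | dosing = one dose, 20 µM | benchmarks = EDTA negative control, DMSO positive control | measure = activation factor | timing = 30 min reaction, room temperature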
S1P4 antagonist = antagonists of human S1P4 receptor; 220,000 tested, 0.26% active; inhibition, % at 4.98 µM; S1P4-expressing cells, antagonist mode, reporter read-out; O95977; AID 1510; in the data active means inhibition above about 29%
S1P4 ag conf = human S1P4 agonism, confirmation; S1P4 agonist cell-based reporter assay; activation, % at 4.98 µM; shares compounds with S1P4 agonist; 740 tested, 7% active; in the data active means activation above about 12%
S1P1 agonist = counter-screen for S1P4 agonists: agonists of human S1P1 | shares compounds with S1P4 agonist | S1P1 agonist cell-based assay, activation | activation, % at 4.98 µM | 740 tested, 4% active; in the data active means activation above about 21%
Target sequence (P21453 whole entry, looked up): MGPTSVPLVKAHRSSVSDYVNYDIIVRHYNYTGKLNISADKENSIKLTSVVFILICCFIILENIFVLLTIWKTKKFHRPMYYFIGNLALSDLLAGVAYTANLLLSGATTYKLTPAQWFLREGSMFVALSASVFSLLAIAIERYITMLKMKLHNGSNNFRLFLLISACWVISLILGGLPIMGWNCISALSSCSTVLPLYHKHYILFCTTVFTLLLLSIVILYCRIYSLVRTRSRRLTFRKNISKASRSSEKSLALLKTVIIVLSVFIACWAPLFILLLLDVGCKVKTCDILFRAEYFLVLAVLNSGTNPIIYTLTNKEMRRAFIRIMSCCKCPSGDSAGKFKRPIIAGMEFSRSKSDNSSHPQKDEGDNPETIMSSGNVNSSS
S1P4 antag cf = confirmation of human S1P4 receptor antagonists; 520 tested, 71% active; shares compounds with S1P4 antagonist; AID 1524; S1P4-expressing cell line, antagonist mode, reporter read-out; inhibition, % at 4.98 µM; in the data active means inhibition above about 30%
S1P1 antag = counter-screen for S1P4 antagonists: antagonists of human S1P1. shares compounds with S1P4 antagonist. cell-based S1P1 antagonist counterscreen, inhibition. inhibition, % at 4.98 µM. 520 tested, 37% active. AID 1564; in the data active means inhibition above about 40%;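 further: receptor stimulated with S1P near its EC80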
Numbers stand for hits; 0 = inactive; - = no result given.

SMILES	TNAP inh noacc	S1P3 antagonist	TNAP inh hiacc	S1P4 agonist	TNAP act hi DEA	S1P4 antagonist	S1P4 ag conf	S1P1 agonist	others
CC12CN3CCN(CC(C3)/C1=N/NC(N)=O)C2	-	0	-	0	-	0	-	-
CC(C)(C)C(=O)c1cn(Cc2ccccc2)c2ccccc12	0	0	0	0	0	0	-	-
CC(=O)NC1CC2CCC(C1)N2 (stereo unspecified)	0	0	0	0	0	0	-	-
C[n+]1ccc(-c2ccncc2)cc1	0	0	0	12	0	0	0	0
CN1CCC2(CC1)CC(NC=O)c1ccccc1O2 (stereo unspecified)	0	0	0	13	0	0	0	0
CC(=O)NC1CC2CCCC(C1)N2 (stereo unspecified)	0	0	0	25	0	0	0	0
C[C@@H]1O[C@@H](O[C@H]2C[C@@H](O)[C@]3(CO)[C@H]4[C@H](O)C[C@]5(C)[C@@H](C6=CC(=O)OC6)CC[C@]5(O)[C@@H]4CC[C@]3(O)C2)[C@H](O)[C@H](O)[C@H]1O	0	0	0	0	0	33	-	-	S1P4 antag cf=58;S1P1 antag=0
C=CCn1c(O)c(C(CC)=Nc2ccc(N(C)C)cc2)c(=O)[nH]c1=O	-	0	-	0	-	0	-	-
COC(=O)C[C@]1(C(=O)OC)CN(C#N)N(c2ccc(Cl)cc2)C12c1ccccc1-c1ccccc12	0	-	0	0	0	55	-	-	S1P4 antag cf=120;S1P1 antag=88
COC(=O)[C@@H]1[C@@H](C(=O)OC)C2(c3ccccc3-c3ccccc32)N(c2ccc(Cl)cc2)N1C#N	0	-	0	0	0	0	-	-
FC(F)(F)C1=NC(C(F)(F)F)=NP(N2CCOCC2)(N2CCOCC2)=N1	0	0	0	0	0	0	-	-
CCOC(=O)c1c(-n2c(C)cc(C=C3C(=O)NC(=O)NC3=O)c2C)sc2c1CCCC2	0	-	0	12	0	0	29	0
O=c1[nH]sc2cc(F)ccc12	0	0	0	0	0	31	-	-	S1P4 antag cf=91;S1P1 antag=46
